Reference: ChEMBL document CHEMBL1143659, “Discovery of a rhodanine class of compounds as inhibitors of Plasmodium falciparum enoyl-acyl carrier protein reductase” (J Med Chem, 2007)
Values after ≈ are worked out from the molar mass of the structure shown. Active and inactive are the calls of the source. No cut-off for these calls is given here.

What was measured:
[1] = molecular target: T1, Enoyl-acyl-carrier protein reductase (Plasmodium falciparum, UniProt Q965D5); assay: (§1) Inhibition of Plasmodium falciparum recombinant enoyl ACP reductase expressed in BL21 (DE3) cells; assay type: biochemical
T1 sequence (Q965D5 whole entry): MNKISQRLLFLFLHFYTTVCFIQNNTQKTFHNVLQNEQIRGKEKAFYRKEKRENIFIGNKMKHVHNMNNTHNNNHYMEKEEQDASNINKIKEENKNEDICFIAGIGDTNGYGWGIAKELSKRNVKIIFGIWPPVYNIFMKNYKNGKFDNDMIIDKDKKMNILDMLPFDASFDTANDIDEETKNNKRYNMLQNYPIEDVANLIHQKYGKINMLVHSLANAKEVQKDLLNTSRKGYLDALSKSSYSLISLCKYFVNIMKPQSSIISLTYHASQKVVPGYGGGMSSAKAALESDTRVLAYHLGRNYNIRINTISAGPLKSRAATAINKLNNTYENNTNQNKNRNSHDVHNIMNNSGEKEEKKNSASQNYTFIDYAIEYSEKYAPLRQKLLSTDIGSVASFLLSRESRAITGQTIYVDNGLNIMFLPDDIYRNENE
In short: (§2)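 His-tagged enzyme from E. coli, Ni-NTA purified. Assay at 25 °C in 150 mM Tris-NaCl pH 7.5, 200 µM crotonoyl-CoA, 100 µM NADH, 200 nM enzyme, 1% DMSO; NADH oxidation followed as A340 decrease. Percent inhibition from residual activity across serial inhibitor dilutions; IC50 by nonlinear regression vs log concentration; mean of three sets.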

[2] = molecular target: T1, Enoyl-acyl-carrier protein reductase; assay: Inhibition of Plasmodium falciparum recombinant enoyl ACP reductase expressed in BL21 (DE3) cells with respect to NADH; assay type: cell-based
In short: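 Ki via Dixon plot (x-intercept). NADH fixed at 50 and 100 µM, crotonoyl-CoA 200 µM, 200 nM enzyme; inhibitor varied from 1 nM up to its IC50. A340 NADH-consumption assay at 25 °C, pH 7.5; mean of three sets.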

[3] = molecular target: T1, Enoyl-acyl-carrier protein reductase; assay: Inhibition of Plasmodium falciparum recombinant enoyl ACP reductase expressed in BL21 (DE3) cells with respect to crotonyl CoA; assay type: cell-based
In short: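 Ki via Dixon plot (x-intercept). Crotonoyl-CoA fixed at 100 and 200 µM, NADH 100 µM; inhibitor varied from 1 nM up to its IC50. Spectrophotometric NADH oxidation at 340 nm, 25 °C, Tris-NaCl pH 7.5; mean of three sets.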

[4] = system: Plasmodium falciparum; assay: Growth inhibition of chloroquine-sensitive Plasmodium falciparum FCK2 in human erythrocytes after 96 hrs; assay type: functional, organism-based; settings: FCK2, 96 h
In short: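 Synchronized early-trophozoite cultures (1-2% parasitemia, 2% hematocrit) in RPMI 1640 with 10% human serum, 0.225% bicarbonate, gentamycin; inhibitor in Me2SO (final ≤0.05%), added up to fourth day. Parasitemia scored by Giemsa-stained microscopy at 48 and 96 h against solvent control. IC50 by nonlinear regression of relative percent parasitemia vs log concentration; three independent experiments.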

[5] = molecular target: T2, Enoyl-acyl-carrier protein reductase (Plasmodium falciparum) (UniProt Q965D5); assay: as §1; assay type: biochemical; in short: as §2
T2 sequence (whole entry): T1 sequence (Q965D5 whole entry)

SMILES | IC50 [1] [µM] | other results
Cc1ccc(-c2ccc(/C=C3\SC(=S)NC3=O)o2)cc1Cl | 28.5 | 
O=C(O)CCCN1C(=O)/C(=C/c2cn(-c3ccccc3)nc2-c2ccc(Cl)cc2)SC1=S | 50 | 
O=C(O)CCCCCN1C(=O)/C(=C/c2c[nH]c3ccccc23)SC1=S | 100 | 
CCc1ccc(/C=C2\SC(=S)N(CCCCCC(=O)OC)C2=O)cc1 | > 100 | 
CCCCCCOc1ccc(/C=C2\SC(=S)N(CCCCCC(=O)O)C2=O)cc1OC | 7 | Ki [2]: 7.3 µM; Ki [3]: 6600 nM
CN1C(=O)/C(=C/c2ccc(-c3ccc(Cl)c(Cl)c3)o2)SC1=S | > 100 | 
COc1ccc(N2C(=O)/C(=C/c3ccc(N(C)C)cc3)SC2=S)cc1 | > 100 | 
O=C(NC1CCCc2ccccc21)c1cc(Sc2cccc(Cl)c2)nc2ccccc12 (stereo not drawn) | 50 | 
COC(=O)CCCCCN1C(=O)/C(=C/c2ccc(Cl)cc2)SC1=S | > 100 | 
CN1C(=O)/C(=C/c2ccc(-c3cc(Cl)cc(Cl)c3)o2)SC1=S | 0.87 | 
CCN1C(=O)/C(=C/c2cc(Cl)c(O)c(Cl)c2)SC1=S | > 100 | 
Cc1cc(/C=C2\SC(=S)N(CCCCCC(=O)O)C2=O)ccc1OCc1ccccc1 | > 100 | 
O=C1/C(=C/c2ccc(-c3ccc(Cl)cc3)o2)SC(=S)N1c1cccc(Cl)c1 | > 100 | 
CC(C)(C)c1ccc(CS[n+]2cc3ccccc3c(=O)n2Nc2ccc(Cl)nn2)cc1 | 50 | 
CCN(CC)c1ccc(N2C(=O)/C(=C/c3ccc(OC)cc3)SC2=S)cc1 | > 100 | 
O=C1/C(=C/c2ccc(O)c(O)c2)SC(=S)N1c1ccccc1 | 0.035 | Ki [2]: 0.032 µM; Ki [3]: 4.2 nM; IC50 [4]: 750 nM; MIC [4]: 2.5 µM (≈ 0.824 µg/mL)
O=C1NC(=S)S/C1=C\c1ccc(-c2cc(Cl)ccc2Cl)o1 | 6 | Ki [2]: 2.5 µM; Ki [3]: 2000 nM
O=C1NC(=S)S/C1=C\c1ccc(-c2ccccc2Cl)o1 | 35 | 
CN(C)CCOC(=O)CCCCCN1C(=O)/C(=C/c2ccccc2)SC1=S | > 100 | 
COc1ccc(N2C(=O)/C(=C/c3ccc(C(C)C)cc3)SC2=S)cc1 | > 100 | 

SMILES | IC50 [1] [µM] | other results
O=C(NCCN1CCCc2ccccc21)c1cc(-c2ccc(Cl)s2)nc2ccccc12 | 60 | 
CCCCOc1ccc(/C=C2\SC(=S)N(CCCCCC(=O)OC)C2=O)cc1 |  | Activity [5]: inactive
COc1ccc(N2C(=O)/C(=C/c3ccc(C=O)cc3)SC2=S)cc1 | 1.5 | Ki [2]: 14.4 µM; Ki [3]: 13200 nM
O=C1/C(=C/c2ccc(Cl)cc2Cl)SC(=S)N1c1ccc(O)cc1 | 25 | 
CN1C(=O)/C(=C/c2ccc(-c3cccc(Cl)c3)o2)SC1=S | 30.2 | 
COc1ccc(/C=C2\SC(=S)N(c3ccc(O)cc3)C2=O)cc1 | 10 | Ki [2]: 9.1 µM; Ki [3]: 8700 nM
O=C(Nc1cc(Cl)ccc1O)c1cc(-c2ccc(Cl)cc2)on1 | 75 | 
CN(C)CCOC(=O)CCN1C(=O)/C(=C/c2ccc(Cl)cc2Cl)SC1=S | > 100 | 
O=C1NC(=S)S/C1=C\c1ccc(-c2cccc(Cl)c2Cl)o1 | 0.87 | Ki [2]: 0.56 µM; Ki [3]: 480 nM
COc1cc(/C=C2\SC(=S)N(CCCCCC(=O)O)C2=O)ccc1OCc1ccc(Cl)cc1 | 6.5 | Ki [2]: 5.4 µM; Ki [3]: 5100 nM
Clc1ccc(CNc2nc(SCc3ccc(Cl)cc3)nc3ccccc23)cc1 | 52 | 
COc1ccc(/C=C2\SC(=S)N(c3ccc(OC)cc3)C2=O)cc1 | > 100 | 
Cc1ccc(-c2ccc(/C=C3\SC(=S)N(C)C3=O)o2)cc1Cl | 0.87 | 
CN1C(=O)/C(=C/c2ccc(-c3ccc(Cl)cc3Cl)o2)SC1=S | 0.87 | Activity [5]: inactive
COc1ccc(-c2cc(C(=O)Nc3cc(Cl)ccc3O)no2)cc1 | 55 | 
CN(C)c1ccc(/C=C2\SC(=S)N(c3ccc(O)cc3)C2=O)cc1 | 0.87 | 
COc1ccc(N2C(=O)/C(=C/c3c4ccccc4cc4ccccc34)SC2=S)cc1 | > 50 | 
CC(C)c1ccc(/C=C2\SC(=S)N(CCCCCC(=O)O)C2=O)cc1 | > 100 | 
O=C1/C(=C/c2ccc(-c3cccc(Cl)c3)o2)SC(=S)N1c1cccc(Cl)c1 | > 100 | 
COc1cc(/C=C2\SC(=S)N(c3ccc(O)cc3)C2=O)ccc1O | 0.87 | 

SMILES | IC50 [1] [µM] | other results
COc1ccc(N2C(=O)/C(=C/c3ccccc3)SC2=S)cc1 | > 100 | 
CCc1nnc(NS(=O)(=O)c2ccc(N3C(=O)c4c(Cl)c(Cl)c(Cl)c(Cl)c4C3=O)cc2)s1 | 90 | 
CCN1C(=O)/C(=C/c2ccc(N(CC)CC)cc2O)SC1=S | > 100 | 
O=C1/C(=C/c2ccco2)SC(=S)N1c1cccc(F)c1 | > 100 | 
Oc1cc(Cl)ccc1Oc1ccc(Cl)cc1Cl [TRICLOSAN] | 0.066 | Ki [3]: 660 nM
O=C(O)c1cccc(-c2ccc(/C=C3\SC(=S)N(c4cccc(C(F)(F)F)c4)C3=O)o2)c1 | 20 | 
COC(=O)CCCCCN1C(=O)/C(=C/c2cccc(O)c2)SC1=S | > 100 | 
CCCCCOc1ccc(/C=C2\SC(=S)N(CCCCCC(=O)O)C2=O)cc1OC | > 100 | 
COc1ccc(Cl)cc1NC(=O)c1cc(-c2ccc(Cl)s2)nc2ccccc12 | 60 | 
CCCOc1ccc(/C=C2\SC(=S)N(CCCCCC(=O)O)C2=O)cc1OC | 45 | 
O=C1NC(=S)S/C1=C\c1ccc(-c2cccc(Cl)c2)o1 | 1.7 | Ki [2]: 1.05 µM; Ki [3]: 880 nM
O=C1NC(=S)S/C1=C\c1ccc(-c2ccc(Cl)c(Cl)c2)o1 | 0.98 | Ki [2]: 0.63 µM; Ki [3]: 510 nM
O=C1/C(=C/c2cccc(O)c2)SC(=S)N1c1ccccc1 | > 100 | 
O=C1c2c(Cl)c(Cl)c(Cl)c(Cl)c2C(=O)N1c1ccc2[nH]c(/C=C/c3ccc(Cl)cc3)nc2c1 | 70 | 
O=C1NC(=S)S/C1=C\c1ccc(-c2cc(Cl)cc(Cl)c2)o1 | 6.1 | Ki [2]: 5.5 µM; Ki [3]: 4100 nM
O=C1/C(=C/c2cccc(O)c2)SC(=S)N1c1ccc(F)cc1 | > 100 | 
COC(=O)CCCCCN1C(=O)/C(=C/c2cc(OC)c(OC)c(OC)c2)SC1=S |  | Activity [5]: inactive
COc1ccc(N2C(=O)/C(=C/c3ccc(OC)c4ccccc34)SC2=S)cc1 | 0.87 | 
CCOc1ccc(N2C(=O)/C(=C/c3cccc4ccccc34)SC2=S)cc1 |  | Activity [5]: inactive
